Results taken from ChEMBL document CHEMBL1126796, “2-(Alkylamino)nicotinic acid and analogs. Potent angiotensin II antagonists” (J Med Chem, 1993).
pKi: −log10 of the molar value. Activity calls are given as the source filed them. The calls are words filed in the database; no cut-off is given here.

Legend:
[1] = target: T1, Type-1 angiotensin II receptor A (Rattus norvegicus, UniProt P25095); assay: Binding affinity against angiotensin II receptor from rat liver
T1 sequence (P25095 whole entry): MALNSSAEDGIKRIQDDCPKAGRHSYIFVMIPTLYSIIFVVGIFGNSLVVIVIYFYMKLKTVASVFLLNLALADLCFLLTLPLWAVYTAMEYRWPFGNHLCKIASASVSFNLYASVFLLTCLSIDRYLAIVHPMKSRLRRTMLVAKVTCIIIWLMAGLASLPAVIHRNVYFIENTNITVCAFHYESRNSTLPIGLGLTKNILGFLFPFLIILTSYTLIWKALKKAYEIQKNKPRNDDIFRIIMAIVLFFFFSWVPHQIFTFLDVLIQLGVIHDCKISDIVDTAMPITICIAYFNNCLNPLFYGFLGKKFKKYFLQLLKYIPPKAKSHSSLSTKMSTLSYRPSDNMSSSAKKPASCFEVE
Procedure, shortened: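 Rat liver membranes were incubated with [125I]-saralasin to measure angiotensin II type 1 receptor binding. Nonspecific binding was defined with 1 µM angiotensin.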

Rattus norvegicus [2] = assay: % decrease in blood pressure after 4 hours at a dose of 30 mg/kg in male rats by using Renal artery hypertensive model; assay type: functional
Procedure, shortened: (§1)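 Male Sprague-Dawley rats (300-350 g) were made hypertensive by renal artery ligation and used on day 6 or 7 after ligation. Arterial pressure was measured from an indwelling femoral artery catheter, with blood pressure and heart rate recorded on line. Read-out is % decrease in blood pressure at 4 h, ±SEM, with number of rats.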

Rattus norvegicus [3] = assay: % decrease in blood pressure after 4 hours at a dose of 0.3 mg/kg in male rats by using Renal artery hypertensive model; assay type: functional; procedure, shortened: as §1
Rattus norvegicus [4] = assay: % decrease in blood pressure after 24 hours at a dose of 1 mg/kg in male rats by using Furosemide-treated spontaneous hypertensive model; assay type: functional
Procedure, shortened: (§2)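 Male SHR, 20-24 weeks old, pretreated with furosemide 10 mg/kg sc at 22 and 4 h before the experiment; compound dosed orally. Arterial pressure was recorded from an indwelling femoral artery catheter with on-line blood pressure and heart rate analysis. Read-out is % fall in blood pressure at 4 h and at 24 h, ±SEM, with number of rats.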

Rattus norvegicus [5] = assay: % decrease in blood pressure after 4 hours at a dose of 1 mg/kg in male rats by using Furosemide-treated spontaneous hypertensive model; assay type: functional; procedure, shortened: as §2
Rattus norvegicus [6] = assay: % decrease in blood pressure after 4 hours at a dose of 10 mg/kg in male rats by using Renal artery hypertensive model; assay type: functional; procedure, shortened: as §1
Rattus norvegicus [7] = assay: % decrease in blood pressure after 24 hours at a dose of 0.1 mg/kg in male rats by using Furosemide-treated spontaneous hypertensive model; assay type: functional; procedure, shortened: as §2
Rattus norvegicus [8] = assay: % decrease in blood pressure after 24 hours at a dose of 0.3 mg/kg in male rats by using Furosemide-treated spontaneous hypertensive model; assay type: functional; procedure, shortened: as §2
Rattus norvegicus [9] = assay: % decrease in blood pressure after 4 hours at a dose of 0.1 mg/kg in male rats by using Furosemide-treated spontaneous hypertensive model; assay type: functional; procedure, shortened: as §2
Rattus norvegicus [10] = assay: % decrease in blood pressure after 4 hours at a dose of 0.3 mg/kg in male rats by using Furosemide-treated spontaneous hypertensive model; assay type: functional; procedure, shortened: as §2
Rattus norvegicus [11] = assay: % decrease in blood pressure after 4 hours in male rats at a dose of 0.1 mg/kg by using Renal artery hypertensive model; assay type: functional; procedure, shortened: as §1
[12] = Area under curve after oral dose of 3.87 mg/kg; assay type: ADME, organism-based; parameters: dose 3.87 mg/kg, route oral; conditions: in vivo
Procedure, shortened: (§3)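 Male Sprague-Dawley-derived rats were dosed with compound in normal saline (1 mL/kg), by gavage or as a slow IV bolus into the jugular vein. Heparinized tail-vein blood was taken at 0.25-24 h, extracted liquid-liquid and assayed by reverse-phase HPLC. Cmax is the observed peak concentration and AUC is mean (SEM). F compares oral with IV AUC, corrected for dose and assuming dose proportionality.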

[13] = Cmax value after oral dose of 3.87 mg/kg; assay type: ADME, organism-based; parameters: dose 3.87 mg/kg, route oral; conditions: in vivo; procedure, shortened: as §3
[14] = Volume of distribution of central compartment (= dose+ plasma concentration at time zero) after intravenous dose of 3.87 mg/kg; assay type: ADME, organism-based; parameters: dose 3.87 mg/kg, route intravenous; conditions: read-out: VI
Procedure, shortened: (§4)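 Jugular-vein slow iv bolus (normal saline, 1 mL/kg) in male Sprague-Dawley-derived rats. Plasma was sampled via the tail vein at 0.1–24 h and measured by reverse-phase HPLC after liquid-liquid extraction. Central volume was taken as dose divided by plasma concentration at time zero. Terminal-phase volume was derived from clearance and the plasma elimination rate constant.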

[15] = Volume of distribution of the terminal phase (= CLp+ plasma elimination rate constant) after intravenous dose of 3.87 mg/kg; assay type: ADME, organism-based; parameters: dose 3.87 mg/kg, route intravenous; conditions: read-out: Vbeta; procedure, shortened: as §4
[16] = Plasma clearance after intravenous dose of 3.87 mg/kg; assay type: ADME, organism-based; parameters: dose 3.87 mg/kg, route intravenous; conditions: read-out: Clp
Procedure, shortened: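 Male Sprague-Dawley-derived rats received a slow iv bolus into the jugular vein of the compound in normal saline (1 mL/kg). Tail-vein heparinized blood was drawn from 0.1 to 24 h and assayed by reverse-phase HPLC after liquid-liquid extraction. Total plasma clearance was calculated as dose divided by AUC and reported as mean (SEM).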

[17] = Apparent bioavailability after oral dose of 3.87 mg/kg; assay type: ADME, organism-based; conditions: eutheria, in vivo; procedure, shortened: as §3
[18] = Tmax value after oral dose of 3.87 mg/kg; assay type: ADME, organism-based; parameters: dose 3.87 mg/kg, route oral; conditions: in vivo
Procedure, shortened: (§5)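 Male Sprague-Dawley-derived rats. Compound was given in normal saline at 1 mL/kg, either as a slow iv bolus into the jugular vein or orally by gavage. Plasma underwent liquid-liquid extraction and reverse-phase HPLC. Terminal elimination half-life and time of observed peak concentration were taken from the profiles.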

[19] = Half-life period of compound after intravenous dose of 3.87 mg/kg; assay type: ADME, organism-based; parameters: dose 3.87 mg/kg, route intravenous; conditions: in vivo; procedure, shortened: as §5
[20] = Half-life period after oral dose of 3.87 mg/kg; assay type: ADME, organism-based; parameters: dose 3.87 mg/kg, route oral; conditions: in vivo; procedure, shortened: as §5
Rattus norvegicus [21] = assay: % decrease in blood pressure after 4 hours at a dose of 3 mg/kg in male rats by using Renal artery hypertensive model; assay type: functional; procedure, shortened: as §1
Rattus norvegicus [22] = assay: % decrease in blood pressure after 4 hours in male rats at a dose of 0.03 mg/kg by using Renal artery hypertensive model; assay type: functional; procedure, shortened: as §1
Rattus norvegicus [23] = assay: % decrease in blood pressure after 4 hours in male rats at a dose of 0.3 mg/kg by using Renal artery hypertensive model; assay type: functional; procedure, shortened: as §1
Rattus norvegicus [24] = assay: % decrease in blood pressure after 4 hours at a dose of 0.3 mg/kg in male rats by using Renal artery hypertensive model; IA means inactive; assay type: functional, organism-based; parameters: dose 0.3 mg/kg; procedure, shortened: as §1
Rattus norvegicus [25] = assay: % decrease in blood pressure after 4 hours in male rats at a dose of 3 mg/kg administered iv by using Renal artery hypertensive model; IA means inactive; assay type: functional, organism-based; parameters: dose 3 mg/kg; procedure, shortened: as §1
Rattus norvegicus [26] = assay: % decrease in blood pressure after 4 hours at a dose of 3 mg/kg administered iv in male rats by using Renal artery hypertensive model; IA means inactive; assay type: functional, organism-based; parameters: dose 3 mg/kg; procedure, shortened: as §1

## CCCCN(Cc1ccc(-c2ccccc2-c2nn[nH]n2)cc1)c1nc(C)ncc1C(=O)O.Cl
[1]
  pKi: 7.82
Rattus norvegicus [2]
  Decrease in blood pressure: 11%

## CCCN(Cc1ccc(-c2ccccc2-c2nn[nH]n2)cc1)c1ncccc1C=O
Rattus norvegicus [3]
  Decrease in blood pressure: 15%

## CCCN(Cc1ccc(-c2ccccc2-c2nn[nH]n2)cc1)c1nc(F)ccc1C(=O)O
Rattus norvegicus [4]
  Decrease in blood pressure: 36%
Rattus norvegicus [5]
  Decrease in blood pressure: 15%

## CCCN(Cc1ccc(-c2ccccc2-c2nn[nH]n2)cc1)c1ncccc1NS(=O)(=O)C(F)(F)F
Rattus norvegicus [3]
  Decrease in blood pressure: 6%

## CCCCc1nc(Cl)c(C(=O)O)n1Cc1ccc(-c2ccccc2-c2nn[nH]n2)cc1 [CARBOXYLIC ACID METABOLITE]
Rattus norvegicus [6]
  Decrease in blood pressure: 40%

## CCCCN(Cc1ccc(-c2ccccc2-c2nn[nH]n2)cc1)c1ncccc1C(=O)O
Rattus norvegicus [7]
  Decrease in blood pressure: 22%
Rattus norvegicus [8]
  Decrease in blood pressure: 40%
Rattus norvegicus [9]
  Decrease in blood pressure: 5%
Rattus norvegicus [10]
  Decrease in blood pressure: 14%
Rattus norvegicus [3]
  Decrease in blood pressure: 45%
Rattus norvegicus [11]
  Decrease in blood pressure: 16%

## CCc1nc2c(C)cc(C)nc2n1Cc1ccc(-c2ccccc2-c2nnn[nH]2)cc1 [L-158809]
[12]
  AUC: 11.14 µg/h/mL
[13]
  Cmax: 1590 ng/mL
[14]
  Vd: 0.41 L/kg
[15]
  Vd: 1.78 L/kg
[16]
  clearance: 1.47 mL/min
[17]
  bioavailability: 66.7%
[18]
  Tmax: 2 h
[19]
  half-life: 4.5 h
[20]
  half-life: 3.9 h
[1]
  pKi: 9.35
Rattus norvegicus [21]
  Decrease in blood pressure: 32%
Rattus norvegicus [4]
  Decrease in blood pressure: 30%
Rattus norvegicus [5]
  Decrease in blood pressure: 32%
Rattus norvegicus [22]
  Decrease in blood pressure: 8%
Rattus norvegicus [11]
  Decrease in blood pressure: 15%
Rattus norvegicus [23]
  Decrease in blood pressure: 25%

## CCCN(Cc1ccc(-c2ccccc2-c2nn[nH]n2)cc1)c1ncccc1CO
Rattus norvegicus [24]
  Decrease in blood pressure: inactive

## CCCN(Cc1ccc(-c2ccccc2-c2nn[nH]n2)cc1)c1ncc(F)cc1C(=O)O
Rattus norvegicus [4]
  Decrease in blood pressure: 22%
Rattus norvegicus [5]
  Decrease in blood pressure: 6%

## CCc1ncc(C(=O)O)c(NCc2ccc(-c3ccccc3-c3nn[nH]n3)cc2)n1.Cl
[1]
  pKi: 7.17
Rattus norvegicus [25]
  Decrease in blood pressure: inactive
Rattus norvegicus [26]
  Decrease in blood pressure: inactive
